Laboratory results reported in ChEMBL document CHEMBL1133654, “Studies directed at the use of a parallel synthesis matrix to increase throughput in an in vivo assay” (2000).

experiment: Mean plasma clotting time (APTT) was measured following a single colonic dose with heparin in rats; type: functional, Rattus norvegicus
Procedure, shortened: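 Male Sprague-Dawley rats (300-350 g, fasted 12 h, groups of 5) were anesthetized with ketamine 44 mg/kg im and given one colonic dose (1 mL/kg) by catheter through the anus. Dosing was delivery agent 50 mg/kg plus heparin 25 mg/kg for single agents, or 50 mg/kg for mixtures, as a sonicated solution of apparent pH about 7. Citrated cardiac blood was taken at 0-1.5 h, and mean peak plasma APTT was reported.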

| Structure (SMILES) | APTT [s] |
| --- | --- |
| O=C(O)CCCCCCCCCCCNC(=O)c1ccccc1 | 24 |
| COc1ccccc1C(=O)NCCCCCCCC(=O)O | 27 |
| COc1ccccc1C(=O)NCCCCCC(=O)O | 31 |
| COc1ccccc1C(=O)NCCCCCCCCCC(=O)O | 50 |
| O=C(O)CCCCCNC(=O)c1ccccc1O | 24 |
| O=C(O)CCCCCCCCCCCNC(=O)c1ccccc1F | 33 |
| O=C(O)CCCCCCCCCNC(=O)c1ccccc1O | 153 |
| O=C(O)CCCCCCCCCCCNC(=O)c1ccccc1O | 86 |
| Cc1ccccc1C(=O)NCCCCCCCC(=O)O | 23 |
| O=C(O)CCCCCCCNC(=O)c1ccccc1 | 21 |
| Cc1ccccc1C(=O)NCCCCCCCCCC(=O)O | 34 |
| O=C(O)CCCNC(=O)c1ccccc1O | 31 |
| COc1ccccc1C(=O)NCCCC(=O)O | 26 |
| O=C(O)CCCCCCCCCNC(=O)c1ccccc1F | 27 |
| O=C(O)CCCCCNC(=O)c1ccccc1 | 33 |
| O=C(O)CCCCCCCCCNC(=O)c1ccccc1 | 31 |
| O=C(O)CCCCCNC(=O)c1ccccc1F | 28 |
| COc1ccccc1C(=O)NCCCCCCCCCCCC(=O)O | 54 |
| Cc1ccccc1C(=O)NCCCC(=O)O | 24 |
| O=C(O)CCCNC(=O)c1ccccc1F | 22 |
| O=C(O)CCCNC(=O)c1ccccc1 | 22 |
| O=C(O)CCCCCCCNC(=O)c1ccccc1O [SALCAPROZIC ACID] | 125 |
| O=C(O)CCCCCCCNC(=O)c1ccccc1F | 25 |
| Cc1ccccc1C(=O)NCCCCCCCCCCCC(=O)O | 30 |
| Cc1ccccc1C(=O)NCCCCCC(=O)O | 26 |
